In brackets after ≈: the same amount, converted by molar mass.
Assays:
Staphylococcus aureus [1] = assay: In vitro antibacterial activity against the aerobic Staphylococcus aureus (Strain UC no.6694); assay type: functional
Procedure, shortened: (§1)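 Broth microdilution in brain/heart infusion broth with twofold drug dilutions. Inoculum was a standardized suspension giving 10⁵ viable cells/mL final. Plates were incubated 20 h at 37 °C. MIC (mcg/mL) = lowest concentration with no visible growth.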

Mus musculus [2] = assay: Bioactivity in blood, in Bacteroides fragilis infected mice following subcutaneous dose of 200 mg/kg after 15 mins of bleeding; assay type: functional
Procedure, shortened: (§2)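 On day 7 post-infection, groups of five mice were given a single 200 mg/kg subcutaneous dose and killed at set times. Blood was taken by cardiac puncture and abscesses were excised. Activity was measured by standard microbiological assay.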

[3] = In vitro antibacterial activity against the aerobic […] I(Strain UC no.41); assay type: functional; procedure, shortened: as §1
Mus musculus [4] = assay: Bioactivity in abscess, in Bacteroides fragilis infected mice following subcutaneous dose of 200 mg/kg after 60 mins of bleeding; assay type: functional; procedure, shortened: as §2
Mus musculus [5] = assay: Bioactivity in blood, in Bacteroides fragilis infected mice following subcutaneous dose of 200 mg/kg after 90 mins of bleeding; assay type: functional; procedure, shortened: as §2
Mus musculus [6] = assay: Bioactivity in abscess, in Bacteroides fragilis infected mice following subcutaneous dose of 200 mg/kg after 120 mins of bleeding; assay type: functional; procedure, shortened: as §2
Klebsiella pneumoniae = assay: In vitro antibacterial activity against the aerobic Klebsiella pneumoniae (Strain UC no.58); assay type: functional; procedure, shortened: as §1
Mus musculus [7] = assay: Bioactivity in abscess, in Bacteroides fragilis infected mice following subcutaneous dose of 200 mg/kg after 30 mins of bleeding; assay type: functional; procedure, shortened: as §2
Clostridium tetani = assay: In vitro antibacterial activity against the anaerobic Clostridium tetani(Strain UC no.6521); assay type: functional
Procedure, shortened: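 Agar dilution under anaerobic conditions. Serial twofold drug dilutions in Schaedler broth were mixed with molten Wilkins-Chalgren agar. Plates were prereduced 3 h (85% N2, 10% H2, 5% CO2). Strains were grown 48 h on Schaedler agar, suspended to 0.5 McFarland, and 0.001 mL spotted by replicator. Incubation was anaerobic, 37 °C, 48 h.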

Staphylococcus aureus [8] = assay: In vitro antibacterial activity for minimum inhibition concentration (MIC) required to inhibit growth of Staphylococcus aureus; assay type: functional
Procedure, shortened: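 Broth microdilution in brain/heart infusion broth, inoculated with a standardized suspension to a final 10^5 viable cells/mL. Incubation 20 h at 37 °C. MIC read as the lowest concentration preventing visible growth.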

Mus musculus [9] = assay: Bioactivity in blood, in Bacteroides fragilis infected mice following subcutaneous dose of 200 mg/kg after 45 mins of bleeding; assay type: functional; procedure, shortened: as §2
Staphylococcus aureus [10] = assay: In vitro antibacterial activity against the aerobic Staphylococcus aureus (Strain UC no.6692); assay type: functional; procedure, shortened: as §1
Mus musculus [11] = assay: Bioactivity in abscess, in Bacteroides fragilis infected mice following subcutaneous dose of 200 mg/kg after 90 mins of bleeding; assay type: functional; procedure, shortened: as §2
Mus musculus [12] = assay: Bioactivity in abscess, in Bacteroides fragilis infected mice following subcutaneous dose of 200 mg/kg after 15 mins of bleeding; assay type: functional; procedure, shortened: as §2
Escherichia coli = assay: In vitro antibacterial activity against the aerobic Escherichia coli (Strain UC no.45); assay type: functional; procedure, shortened: as §1
Mus musculus [13] = assay: Bioactivity in blood, in Bacteroides fragilis infected mice following subcutaneous dose of 200 mg/kg after 30 mins of bleeding; assay type: functional; procedure, shortened: as §2
Staphylococcus aureus [14] = assay: In vitro antibacterial activity against the aerobic Staphylococcus aureus (Strain UC no.570); assay type: functional; procedure, shortened: as §1
[15] = In vitro antibacterial activity against the aerobic […] III(Strain UC no.3213); assay type: functional; procedure, shortened: as §1
Mus musculus [16] = assay: Bioactivity in abscess, in Bacteroides fragilis infected mice following subcutaneous dose of 200 mg/kg after 150 mins of bleeding; assay type: functional; procedure, shortened: as §2
Mus musculus [17] = assay: Bioactivity in blood, in Bacteroides fragilis infected mice following subcutaneous dose of 200 mg/kg after 150 mins of bleeding; assay type: functional; procedure, shortened: as §2
Cutibacterium acnes = assay: In vitro antibacterial activity against the anaerobic Propionibacterium acnes(Strain UC no.6575); assay type: functional
Procedure, shortened: (§3)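 Agar dilution with serial twofold drug dilutions in Schaedler broth mixed into molten Wilkens-Chalgren agar. Plates prereduced 3 h under 85% N2/10% H2/5% CO2. Strains grown 48 h on Schaedler agar, suspended to 0.5 McFarland, and 0.001 mL spotted by replicator. All steps done anaerobically. Incubation 48 h at 37 °C. MIC is the least drug inhibiting growth; a faint film or fewer than three colonies scored negative.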

Staphylococcus aureus [18] = assay: In vitro antibacterial activity against the aerobic Staphylococcus aureus (Strain UC no.6696); assay type: functional; procedure, shortened: as §1
[19] = In vitro antibacterial activity against the aerobic […] (Strain UC no.153); assay type: functional; procedure, shortened: as §1
Pseudomonas aeruginosa = assay: In vitro antibacterial activity against the aerobic Pseudomonas aeruginosa (Strain UC no.95); assay type: functional; procedure, shortened: as §1
Staphylococcus aureus [20] = assay: In vitro antibacterial activity against the aerobic Staphylococcus aureus (Strain UC no.6689); assay type: functional; procedure, shortened: as §1
Clostridium cadaveris = assay: In vitro antibacterial activity against the anaerobic Clostridium cadaveris (Strain UC no.6510); assay type: functional; procedure, shortened: as §3
Mus musculus [21] = assay: Bioactivity in blood, in Bacteroides fragilis infected mice following subcutaneous dose of 200 mg/kg after 360 mins of bleeding; assay type: functional; procedure, shortened: as §2
Staphylococcus aureus [22] = assay: In vitro antibacterial activity against the aerobic Staphylococcus aureus (Strain UC no.571); assay type: functional; procedure, shortened: as §1
[23] = In vitro antibacterial activity against the aerobic Salmonella schottmuelleri (Strain UC no.126); assay type: functional; procedure, shortened: as §1
Mus musculus [24] = assay: Bioactivity in blood, in Bacteroides fragilis infected mice following subcutaneous dose of 200 mg/kg after 120 mins of bleeding; assay type: functional; procedure, shortened: as §2
[25] = In vitro antibacterial activity against the aerobic […] (Strain UC no.871); assay type: functional; procedure, shortened: as §1
Staphylococcus aureus [26] = assay: In vitro antibacterial activity against the aerobic Staphylococcus aureus (Strain UC no.6695); assay type: functional; procedure, shortened: as §1
Mus musculus [27] = assay: Bioactivity in abscess, in Bacteroides fragilis infected mice following subcutaneous dose of 200 mg/kg after 45 mins of bleeding; assay type: functional; procedure, shortened: as §2
Staphylococcus aureus [28] = assay: In vitro antibacterial activity against the aerobic Staphylococcus aureus (Strain UC no.6688); assay type: functional; procedure, shortened: as §1
Staphylococcus aureus [29] = assay: In vitro antibacterial activity against the aerobic Staphylococcus aureus (Strain UC no.6675); assay type: functional; procedure, shortened: as §1
Streptococcus pyogenes = assay: In vitro antibacterial activity against the aerobic Streptococcus pyogenes (Strain UC no.152)
Staphylococcus aureus [30] = assay: In vitro antibacterial activity against the aerobic Staphylococcus aureus (Strain UC no.76); assay type: functional; procedure, shortened: as §1
Mus musculus [31] = assay: Bioactivity in abscess, in Bacteroides fragilis infected mice following subcutaneous dose of 200 mg/kg after 360 mins of bleeding; assay type: functional; procedure, shortened: as §2
Staphylococcus aureus [32] = assay: In vitro antibacterial activity against the aerobic Staphylococcus aureus (Strain UC no.6686); assay type: functional; procedure, shortened: as §1
Staphylococcus aureus [33] = assay: In vitro antibacterial activity against the aerobic Staphylococcus aureus (Strain UC no.6691); assay type: functional; procedure, shortened: as §1
Proteus vulgaris = assay: In vitro antibacterial activity against the aerobic Proteus vulgaris (Strain UC no.93); assay type: functional; procedure, shortened: as §1
Staphylococcus aureus [34] = assay: In vitro antibacterial activity against the aerobic Staphylococcus aureus (Strain UC no.6693); assay type: functional; procedure, shortened: as §1
Mus musculus [35] = assay: Bioactivity in blood, in Bacteroides fragilis infected mice following subcutaneous dose of 200 mg/kg after 60 mins of bleeding; assay type: functional; procedure, shortened: as §2
Staphylococcus aureus [36] = assay: In vitro antibacterial activity against the aerobic Staphylococcus aureus (Strain UC no.746); assay type: functional; procedure, shortened: as §1
[37] = tested on: Peptoniphilus asaccharolyticus; assay: In vitro antibacterial activity against the anaerobic Peptoccus aerogenes (Strain UC no.6319); assay type: functional; procedure, shortened: as §3

**Q.** With `CCC[C@@H]1C[C@@H](C(=O)N[C@@H]([C@H]2O[C@H](SC)[C@H](O)[C@@H](O)[C@H]2O)[C@H](C)Cl)N(C)C1` [CLINDAMYCIN] as the compound, how does the MIC (Staphylococcus aureus [1]) read?
**A.** > 25 mg/L

**Q.** What about the B (Mus musculus [2]) of the same compound?
**A.** 17 ug (g of abscess)-1

**Q.** And the MIC [3]?
**A.** < 0.012 mg/L

**Q.** And the A (Mus musculus [4])?
**A.** 21 ug (g of abscess)-1

**Q.** And the B (Mus musculus [5])?
**A.** 4 ug (g of abscess)-1

**Q.** And the A (Mus musculus [6])?
**A.** 9 ug (g of abscess)-1

**Q.** What about the MIC (Klebsiella pneumoniae) of the same compound?
**A.** 12.5 mg/L (≈ 29.4 µM)

**Q.** And the A (Mus musculus [7])?
**A.** 22 ug (g of abscess)-1

**Q.** What about the MIC (Clostridium tetani) of the same compound?
**A.** < 0.03 mg/L

**Q.** What about the MIC (Staphylococcus aureus [8]) of the same compound?
**A.** > 25 mg/L

**Q.** What about the B (Mus musculus [9]) of the same compound?
**A.** 17 ug (g of abscess)-1

**Q.** And the MIC (Staphylococcus aureus [10])?
**A.** > 25 mg/L

**Q.** And the A (Mus musculus [11])?
**A.** 13 ug (g of abscess)-1

**Q.** And the A (Mus musculus [12])?
**A.** 16 ug (g of abscess)-1

**Q.** And the MIC (Escherichia coli)?
**A.** > 25 mg/L

**Q.** And the B (Mus musculus [13])?
**A.** 23 ug (g of abscess)-1

**Q.** What about the MIC (Staphylococcus aureus [14]) of the same compound?
**A.** 0.2 mg/L (≈ 0.471 µM)

**Q.** And the MIC [15]?
**A.** < 0.012 mg/L

**Q.** What about the A (Mus musculus [16]) of the same compound?
**A.** 8 ug (g of abscess)-1

**Q.** And the B (Mus musculus [17])?
**A.** 1.4 ug (g of abscess)-1

**Q.** And the MIC (Cutibacterium acnes)?
**A.** < 0.03 mg/L

**Q.** And the MIC (Staphylococcus aureus [18])?
**A.** 0.1 mg/L (≈ 0.235 µM)

**Q.** What about the MIC [19] of the same compound?
**A.** < 0.012 mg/L

**Q.** And the MIC (Pseudomonas aeruginosa)?
**A.** > 25 mg/L

**Q.** And the MIC (Staphylococcus aureus [20])?
**A.** 0.05 mg/L (≈ 0.118 µM)

**Q.** What about the MIC (Clostridium cadaveris) of the same compound?
**A.** < 0.03 mg/L

**Q.** What about the B (Mus musculus [21]) of the same compound?
**A.** 0.2 ug (g of abscess)-1

**Q.** What about the MIC (Staphylococcus aureus [22]) of the same compound?
**A.** 0.2 mg/L (≈ 0.471 µM)

**Q.** What about the MIC [23] of the same compound?
**A.** > 25 mg/L

**Q.** And the B (Mus musculus [24])?
**A.** 3 ug (g of abscess)-1

**Q.** And the MIC [25]?
**A.** < 0.012 mg/L

**Q.** And the MIC (Staphylococcus aureus [26])?
**A.** 0.1 mg/L (≈ 0.235 µM)

**Q.** What about the A (Mus musculus [27]) of the same compound?
**A.** 26 ug (g of abscess)-1

**Q.** And the MIC (Staphylococcus aureus [28])?
**A.** > 25 mg/L

**Q.** And the MIC (Staphylococcus aureus [29])?
**A.** 0.05 mg/L (≈ 0.118 µM)

**Q.** What about the MIC (Streptococcus pyogenes) of the same compound?
**A.** < 0.012 mg/L

**Q.** What about the MIC (Staphylococcus aureus [30]) of the same compound?
**A.** 0.05 mg/L (≈ 0.118 µM)

**Q.** What about the A (Mus musculus [31]) of the same compound?
**A.** 3 ug (g of abscess)-1

**Q.** What about the MIC (Staphylococcus aureus [32]) of the same compound?
**A.** 0.05 mg/L (≈ 0.118 µM)

**Q.** What about the MIC (Staphylococcus aureus [33]) of the same compound?
**A.** 0.1 mg/L (≈ 0.235 µM)

**Q.** And the MIC (Proteus vulgaris)?
**A.** > 25 mg/L

**Q.** And the MIC (Staphylococcus aureus [34])?
**A.** 0.05 mg/L (≈ 0.118 µM)

**Q.** And the B (Mus musculus [35])?
**A.** 12 ug (g of abscess)-1

**Q.** What about the MIC (Staphylococcus aureus [36]) of the same compound?
**A.** 0.05 mg/L (≈ 0.118 µM)

**Q.** What about the MIC [37] of the same compound?
**A.** < 0.03 mg/L

From ChEMBL document CHEMBL1122773 (1984)
